Assay results: ChEMBL document CHEMBL1156797, “Synthesis and antiplasmodial activity of new indolone N-oxide derivatives” (J Med Chem, 2010)

Test system: Plasmodium falciparum
Experiment: Resistance index, ratio of IC50 for chloroquine-resistant Plasmodium falciparum FcB1 to IC50 for drug-sensitive Plasmodium falciparum 3D7
Type: functional
Settings: not given

| SMILES | Ratio IC50 |
| --- | --- |
| COc1ccc2c(c1)C(=O)C(c1ccc(Cl)cc1)=[N+]2[O-] | 3.4 |
| COc1ccc2c(c1)C(=O)C(c1ccc(OC(C)C)cc1)=[N+]2[O-] | 0.5 |
| COc1ccc2c(c1)C(=O)C(c1ccc(C)cc1)=[N+]2[O-] | 1.9 |
| COc1ccc2c(c1)C(=O)C(c1ccc(Oc3ccccc3)cc1)=[N+]2[O-] | 5.2 |
| COc1ccc2c(c1)C(=O)C(c1ccc(Cl)c(C(F)(F)F)c1)=[N+]2[O-] | 0.7 |
| COc1ccc2c(c1)C(=O)C(c1ccc(C)c(C)c1)=[N+]2[O-] | 0.3 |
| COc1ccc2c(c1)C(=O)C(c1cccc(Cl)c1)=[N+]2[O-] | 0.2 |
| O=C1C(c2ccc(Cl)c(Cl)c2)=[N+]([O-])c2ccccc21 | 1.6 |

Test system: Plasmodium falciparum
Experiment: Antimalarial activity against chloroquine-resistant Plasmodium falciparum FcB1 assessed as [3H]hypoxanthine incorporation after 48 hrs by beta-counter
Type: functional, organism-based
Settings: FcB1/Columbia
How it was run: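 Primary assay (Toulouse) on FcB1 cultured in RPMI with 25 mM HEPES and 10% human serum, O RBCs. Serial dilutions in triplicate, 2% parasitaemia, 2% haematocrit, 48 h at 37 °C, 5% CO2. [3H]-hypoxanthine added at 24 h, freeze-thaw harvest, β-counting. IC50 by linear regression on the linear segment of the semilog inhibition curve. Three independent repeats.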

| SMILES | IC50 |
| --- | --- |
| COc1ccc2c(c1)C(=O)C(c1ccc(Cl)cc1)=[N+]2[O-] | 210 nM |
| COc1ccc2c(c1)C(=O)C(c1ccc(OC(C)C)cc1)=[N+]2[O-] | 17 nM |
| COc1ccc2c(c1)C(=O)C(c1ccc(C)cc1)=[N+]2[O-] | 52 nM |
| COc1ccc2c(c1)C(=O)C(c1ccc(Oc3ccccc3)cc1)=[N+]2[O-] | 193 nM |
| COc1ccc2c(c1)C(=O)C(c1ccc(Cl)c(C(F)(F)F)c1)=[N+]2[O-] | 50 nM |
| COc1ccc2c(c1)C(=O)C(c1ccc(C)c(C)c1)=[N+]2[O-] | 37 nM |
| COc1ccc2c(c1)C(=O)C(c1cccc(Cl)c1)=[N+]2[O-] | 21 nM |
| O=C1C(c2ccc(Cl)c(Cl)c2)=[N+]([O-])c2ccccc21 | 155 nM |

Test system: not listed separately
Experiment: Cytotoxicity against human MCF7 cells after 48 hrs by MTT assay
Type: cell-based
Settings: not given

| SMILES | CC50 at 48 h |
| --- | --- |
| COc1ccc2c(c1)C(=O)C(c1ccc(Cl)cc1)=[N+]2[O-] | 21500 nM |
| COc1ccc2c(c1)C(=O)C(c1ccc(OC(C)C)cc1)=[N+]2[O-] | > 32100 nM |
| COc1ccc2c(c1)C(=O)C(c1ccc(C)cc1)=[N+]2[O-] | > 37500 nM |
| COc1ccc2c(c1)C(=O)C(c1ccc(Oc3ccccc3)cc1)=[N+]2[O-] | 7700 nM |
| COc1ccc2c(c1)C(=O)C(c1ccc(Cl)c(C(F)(F)F)c1)=[N+]2[O-] | 13500 nM |
| COc1ccc2c(c1)C(=O)C(c1ccc(C)c(C)c1)=[N+]2[O-] | 26000 nM |
| COc1ccc2c(c1)C(=O)C(c1cccc(Cl)c1)=[N+]2[O-] | 5200 nM |
| O=C1C(c2ccc(Cl)c(Cl)c2)=[N+]([O-])c2ccccc21 | 13700 nM |

Test system: not listed separately
Experiment: Selectivity index, ratio of CC50 for human MCF7 cells to IC50 for chloroquine-resistant Plasmodium falciparum FcB1
Type: functional
Settings: not given
How it was run: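 XTT 0.5 mg/mL added for 180 min, formazan read at 450 nm, value taken from dose–response curves, two experiments in triplicate. This CC50 is divided by the FcB1 IC50 to give the index.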

| SMILES | Ratio CC50/IC50 |
| --- | --- |
| COc1ccc2c(c1)C(=O)C(c1ccc(Cl)cc1)=[N+]2[O-] | 102 |
| COc1ccc2c(c1)C(=O)C(c1ccc(OC(C)C)cc1)=[N+]2[O-] | > 1890 |
| COc1ccc2c(c1)C(=O)C(c1ccc(C)cc1)=[N+]2[O-] | >721 |
| COc1ccc2c(c1)C(=O)C(c1ccc(Oc3ccccc3)cc1)=[N+]2[O-] | 40 |
| COc1ccc2c(c1)C(=O)C(c1ccc(Cl)c(C(F)(F)F)c1)=[N+]2[O-] | 270 |
| COc1ccc2c(c1)C(=O)C(c1ccc(C)c(C)c1)=[N+]2[O-] | 702.7 |
| COc1ccc2c(c1)C(=O)C(c1cccc(Cl)c1)=[N+]2[O-] | 248 |
| O=C1C(c2ccc(Cl)c(Cl)c2)=[N+]([O-])c2ccccc21 | 88 |

Test system: Plasmodium falciparum
Experiment: Antimalarial activity against drug-sensitive Plasmodium falciparum 3D7 assessed as [3H]hypoxanthine incorporation by scintillation counting
Type: functional, organism-based
Settings: not given

| SMILES | IC50 |
| --- | --- |
| COc1ccc2c(c1)C(=O)C(c1ccc(Cl)cc1)=[N+]2[O-] | 62 nM |
| COc1ccc2c(c1)C(=O)C(c1ccc(OC(C)C)cc1)=[N+]2[O-] | 32 nM |
| COc1ccc2c(c1)C(=O)C(c1ccc(C)cc1)=[N+]2[O-] | 27 nM |
| COc1ccc2c(c1)C(=O)C(c1ccc(Oc3ccccc3)cc1)=[N+]2[O-] | 37 nM |
| COc1ccc2c(c1)C(=O)C(c1ccc(Cl)c(C(F)(F)F)c1)=[N+]2[O-] | 69 nM |
| COc1ccc2c(c1)C(=O)C(c1ccc(C)c(C)c1)=[N+]2[O-] | 142 nM |
| COc1ccc2c(c1)C(=O)C(c1cccc(Cl)c1)=[N+]2[O-] | 139 nM |
| O=C1C(c2ccc(Cl)c(Cl)c2)=[N+]([O-])c2ccccc21 | 98 nM |

Test system: Plasmodium falciparum
Experiment: Antimalarial activity against Plasmodium falciparum K1 assessed as [3H]hypoxanthine incorporation by scintillation counting
Type: functional, organism-based
Settings: not given

| SMILES | IC50 |
| --- | --- |
| COc1ccc2c(c1)C(=O)C(c1ccc(Cl)cc1)=[N+]2[O-] | 59 nM |
| COc1ccc2c(c1)C(=O)C(c1ccc(OC(C)C)cc1)=[N+]2[O-] | 81.3 nM |
| COc1ccc2c(c1)C(=O)C(c1ccc(C)cc1)=[N+]2[O-] | 20 nM |
| COc1ccc2c(c1)C(=O)C(c1ccc(Oc3ccccc3)cc1)=[N+]2[O-] | < 1.5 nM |
| COc1ccc2c(c1)C(=O)C(c1ccc(Cl)c(C(F)(F)F)c1)=[N+]2[O-] | 5 nM |
| COc1ccc2c(c1)C(=O)C(c1ccc(C)c(C)c1)=[N+]2[O-] | 178 nM |
| COc1ccc2c(c1)C(=O)C(c1cccc(Cl)c1)=[N+]2[O-] | 96 nM |
| O=C1C(c2ccc(Cl)c(Cl)c2)=[N+]([O-])c2ccccc21 | 80 nM |

Test system: not listed separately
Experiment: Cytotoxicity against human KB cells after 72 hrs by alamar blue assay
Type: cell-based
Settings: not given
How it was run: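 KB cells were seeded at 4×10^4 cells/mL in RPMI 1640 with 10% heat-inactivated FCS and left 24 h at 37 °C, 5% CO2. A dilution series was added in triplicate for 72 h, then AlamarBlue for 2–4 h. Fluorescence was read at ex 530/em 585 nm, with podophyllotoxin as positive control and values from curve fitting.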

| SMILES | CC50 at 72 h |
| --- | --- |
| COc1ccc2c(c1)C(=O)C(c1ccc(Cl)cc1)=[N+]2[O-] | 469000 nM |
| COc1ccc2c(c1)C(=O)C(c1ccc(OC(C)C)cc1)=[N+]2[O-] | 321000 nM |
| COc1ccc2c(c1)C(=O)C(c1ccc(C)cc1)=[N+]2[O-] | 56000 nM |
| COc1ccc2c(c1)C(=O)C(c1ccc(Oc3ccccc3)cc1)=[N+]2[O-] | 5600 nM |
| COc1ccc2c(c1)C(=O)C(c1ccc(Cl)c(C(F)(F)F)c1)=[N+]2[O-] | < 1400 nM |
| COc1ccc2c(c1)C(=O)C(c1ccc(C)c(C)c1)=[N+]2[O-] | 148000 nM |
| COc1ccc2c(c1)C(=O)C(c1cccc(Cl)c1)=[N+]2[O-] | 64000 nM |
| O=C1C(c2ccc(Cl)c(Cl)c2)=[N+]([O-])c2ccccc21 | 570000 nM |

Test system: not listed separately
Experiment: Selectivity index, ratio of CC50 for human KB cells to IC50 for drug-sensitive Plasmodium falciparum 3D7
Type: functional
Settings: not given
How it was run: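 The 3D7 value came from [3H]hypoxanthine incorporation: synchronized culture at 0.5% parasitaemia, 2.5% hematocrit, Albumax-supplemented medium, 2-fold dilutions from 100 to 0.05 μM in triplicate, label added at 24 h and harvested at 48 h.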

| SMILES | Ratio CC50/IC50 |
| --- | --- |
| COc1ccc2c(c1)C(=O)C(c1ccc(Cl)cc1)=[N+]2[O-] | 7564 |
| COc1ccc2c(c1)C(=O)C(c1ccc(OC(C)C)cc1)=[N+]2[O-] | 10031 |
| COc1ccc2c(c1)C(=O)C(c1ccc(C)cc1)=[N+]2[O-] | 2074 |
| COc1ccc2c(c1)C(=O)C(c1ccc(Oc3ccccc3)cc1)=[N+]2[O-] | 151 |
| COc1ccc2c(c1)C(=O)C(c1ccc(Cl)c(C(F)(F)F)c1)=[N+]2[O-] | <20 |
| COc1ccc2c(c1)C(=O)C(c1ccc(C)c(C)c1)=[N+]2[O-] | 980 |
| COc1ccc2c(c1)C(=O)C(c1cccc(Cl)c1)=[N+]2[O-] | 688 |
| O=C1C(c2ccc(Cl)c(Cl)c2)=[N+]([O-])c2ccccc21 | 5816 |

Test system: Plasmodium falciparum
Experiment: Resistance index, ratio of IC50 for chloroquine-resistant Plasmodium falciparum K1 to IC50 for drug-sensitive Plasmodium falciparum 3D7
Type: functional
Settings: not given

| SMILES | Ratio IC50 |
| --- | --- |
| COc1ccc2c(c1)C(=O)C(c1ccc(Cl)cc1)=[N+]2[O-] | 1 |
| COc1ccc2c(c1)C(=O)C(c1ccc(OC(C)C)cc1)=[N+]2[O-] | 2.5 |
| COc1ccc2c(c1)C(=O)C(c1ccc(C)cc1)=[N+]2[O-] | 0.7 |
| COc1ccc2c(c1)C(=O)C(c1ccc(Oc3ccccc3)cc1)=[N+]2[O-] | <0.04 |
| COc1ccc2c(c1)C(=O)C(c1ccc(Cl)c(C(F)(F)F)c1)=[N+]2[O-] | 0.1 |
| COc1ccc2c(c1)C(=O)C(c1ccc(C)c(C)c1)=[N+]2[O-] | 1.2 |
| COc1ccc2c(c1)C(=O)C(c1cccc(Cl)c1)=[N+]2[O-] | 0.7 |
| O=C1C(c2ccc(Cl)c(Cl)c2)=[N+]([O-])c2ccccc21 | 0.8 |

Test system: Plasmodium berghei
Experiment: Antimalarial activity against Plasmodium berghei ANKA infected Swiss mice (Mus musculus) assessed as reduction in parasitemia at 30 mg/kg, perorally after 3 days measured on day 4
Type: functional
Set-up: scale not given: the % may be the effect or the level left
Settings: route oral
How it was run: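 Male Swiss outbred CD-1 mice (20 g) were infected iv with 2×10^6 P. berghei ANKA-infected red cells and put in groups of five per dose. Dosing was by oral gavage in suspending vehicle (0.5% Na carboxymethylcellulose, 0.5% benzyl alcohol, 0.4% Tween 80, 0.9% NaCl), starting 3 h postinfection, then once daily on days 1–3. Day-4 Giemsa films; % inhibition against untreated mean parasitaemia.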

| SMILES | Activity |
| --- | --- |
| COc1ccc2c(c1)C(=O)C(c1ccc(OC(C)C)cc1)=[N+]2[O-] | 25.1% |

Test system: Plasmodium berghei
Experiment: Antimalarial activity against Plasmodium berghei ANKA infected Swiss mice (Mus musculus) assessed as reduction in parasitemia at 30 mg/kg, intraperitoneally after 3 days measured on day 4
Type: functional
Set-up: scale not given: the % may be the effect or the level left
Settings: route intraperitoneal
How it was run: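 P. berghei ANKA in male Swiss outbred CD-1 mice (20 g), kept specific pathogen-free. Infection was iv with 2×10^6 infected red cells on day 0, then mice were randomized into groups of five per dose. Compound was given ip in 0.05% Tween 80. Parasitaemia was read from Giemsa-stained blood films on day 4 and expressed as % inhibition from group arithmetic mean parasitaemia versus the untreated group.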

| SMILES | Activity |
| --- | --- |
| COc1ccc2c(c1)C(=O)C(c1ccc(OC(C)C)cc1)=[N+]2[O-] | 30.4% |

Test system: not listed separately
Experiment: Metabolic stability in CD1 mouse liver microsomes assessed as half life
Type: ADME, Microsome
Settings: not given

| SMILES | half-life |
| --- | --- |
| COc1ccc2c(c1)C(=O)C(c1ccc(OC(C)C)cc1)=[N+]2[O-] | 6 min |
